Reference: ChEMBL document CHEMBL1149258, “Synthesis and structure-activity relationships of novel histamine H1 antagonists: indolylpiperidinyl benzoic acid derivatives” (J Med Chem, 2004)

Experiments:
[1] = molecular target: T1, Adrenergic receptor alpha-1 (Rattus norvegicus, UniProt P15823+P23944+P43140); assay: Displacement of [3H]prazosin from adrenergic alpha-1 receptor in rat brain membranes; assay type: cell membranes
T1 sequence (P15823 whole entry): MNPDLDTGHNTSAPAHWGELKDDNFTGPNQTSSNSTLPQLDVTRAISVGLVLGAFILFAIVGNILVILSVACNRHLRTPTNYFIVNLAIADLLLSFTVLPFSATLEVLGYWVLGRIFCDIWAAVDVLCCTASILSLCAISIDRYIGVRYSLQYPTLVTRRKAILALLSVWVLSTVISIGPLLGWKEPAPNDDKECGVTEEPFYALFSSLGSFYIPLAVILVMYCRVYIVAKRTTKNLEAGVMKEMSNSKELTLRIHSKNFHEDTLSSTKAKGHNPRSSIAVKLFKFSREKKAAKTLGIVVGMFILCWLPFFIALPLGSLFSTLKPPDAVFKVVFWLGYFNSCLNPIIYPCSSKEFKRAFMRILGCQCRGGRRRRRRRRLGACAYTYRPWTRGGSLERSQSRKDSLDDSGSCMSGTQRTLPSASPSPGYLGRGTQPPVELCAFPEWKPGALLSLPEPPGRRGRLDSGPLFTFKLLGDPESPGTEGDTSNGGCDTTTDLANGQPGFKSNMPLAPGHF
T1 sequence (P23944 whole entry): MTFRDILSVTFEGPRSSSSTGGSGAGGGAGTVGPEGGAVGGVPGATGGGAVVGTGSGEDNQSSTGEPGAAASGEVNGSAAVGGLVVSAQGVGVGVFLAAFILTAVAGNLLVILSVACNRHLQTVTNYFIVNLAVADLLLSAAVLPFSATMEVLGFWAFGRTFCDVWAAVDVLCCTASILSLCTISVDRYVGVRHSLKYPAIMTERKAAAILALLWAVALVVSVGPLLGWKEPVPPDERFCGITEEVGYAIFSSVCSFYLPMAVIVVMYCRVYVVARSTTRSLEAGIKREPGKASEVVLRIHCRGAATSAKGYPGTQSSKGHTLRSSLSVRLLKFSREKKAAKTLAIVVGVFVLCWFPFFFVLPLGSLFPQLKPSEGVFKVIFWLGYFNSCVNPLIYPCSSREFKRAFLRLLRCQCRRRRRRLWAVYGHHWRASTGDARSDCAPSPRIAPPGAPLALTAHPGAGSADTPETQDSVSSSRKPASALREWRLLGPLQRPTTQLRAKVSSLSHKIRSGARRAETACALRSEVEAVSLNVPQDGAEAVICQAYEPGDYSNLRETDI
T1 sequence (P43140 whole entry): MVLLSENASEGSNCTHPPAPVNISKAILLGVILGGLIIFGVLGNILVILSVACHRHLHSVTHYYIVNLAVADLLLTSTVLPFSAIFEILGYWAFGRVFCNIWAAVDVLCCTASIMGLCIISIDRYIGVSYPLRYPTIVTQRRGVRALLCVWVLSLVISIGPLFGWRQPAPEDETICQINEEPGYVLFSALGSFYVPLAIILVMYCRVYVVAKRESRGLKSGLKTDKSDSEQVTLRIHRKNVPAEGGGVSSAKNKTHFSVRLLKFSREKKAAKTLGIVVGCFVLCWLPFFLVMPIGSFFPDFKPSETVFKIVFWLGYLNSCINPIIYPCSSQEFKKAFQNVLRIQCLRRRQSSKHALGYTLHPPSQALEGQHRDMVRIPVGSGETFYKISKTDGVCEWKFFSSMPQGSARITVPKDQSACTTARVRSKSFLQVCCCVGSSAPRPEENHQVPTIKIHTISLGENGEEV
Method in brief: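 Rat brain membranes (340 µg protein/mL) with 0.25 nM [3H]-prazosin in 50 mM Tris-HCl pH 7.7, room temperature, 60 min, filtration. Nonspecific binding with 100 µM prazosin. Several concentrations run in duplicate; IC50 by nonlinear regression.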

[2] = molecular target: Histamine H1 receptor (Cavia porcellus, UniProt P31389); assay: Displacement of [3H]mepyramine from histamine H1 receptor in guinea pig cerebellum membranes; assay type: cell membranes, Membrane
Sequence of Histamine H1 receptor (P31389 whole entry): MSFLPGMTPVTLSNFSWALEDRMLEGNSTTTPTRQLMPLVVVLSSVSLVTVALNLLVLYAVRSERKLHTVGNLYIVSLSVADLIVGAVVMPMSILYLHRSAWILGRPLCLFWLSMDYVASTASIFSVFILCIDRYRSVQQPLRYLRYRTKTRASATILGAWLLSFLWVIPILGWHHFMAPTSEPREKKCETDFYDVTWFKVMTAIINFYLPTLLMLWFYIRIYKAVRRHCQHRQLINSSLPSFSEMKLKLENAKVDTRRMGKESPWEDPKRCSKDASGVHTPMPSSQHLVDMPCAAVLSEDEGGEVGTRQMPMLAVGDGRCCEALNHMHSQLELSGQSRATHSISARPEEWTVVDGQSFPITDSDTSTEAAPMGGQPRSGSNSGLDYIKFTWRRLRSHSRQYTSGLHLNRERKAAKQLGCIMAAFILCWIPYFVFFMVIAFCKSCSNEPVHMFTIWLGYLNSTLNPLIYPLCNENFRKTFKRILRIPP
Method in brief: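 Guinea pig cerebellum membranes (160 µg/mL) incubated with 0.7 nM [3H]-mepyramine at 30 °C for 30 min, 0.5 mL final volume, ended by filtration. Nonspecific binding with 10 µM promethazine. At least six concentrations in duplicate; IC50 by nonlinear regression. Compound stocks 10^-2 M in DMSO, diluted in 50% DMSO.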

[3] = tested on: Rattus norvegicus; assay: Inhibition of increase in histamine-induced cutaneous vascular permeability in orally dosed Wistar rat model after 4 hrs; assay type: functional; conditions: po
Method in brief: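 Fasted male rats (150-175 g; n=5 per condition) dosed orally in 0.5% methylcellulose/0.1% Tween 80. At 4 h, under light ether, received four intradermal injections of 5 µg histamine, then 0.5% Evans Blue iv. Killed 1 h later. Papule area from maximum and minimum diameters (ellipse); inhibition of papule area; ED50 (mg/kg, po).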

[4] = tested on: Rattus norvegicus; assay: Inhibition of increase in histamine-induced cutaneous vascular permeability in orally dosed Wistar rat model after 8 hrs; assay type: functional; conditions: po
Method in brief: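 Male Wistar rats (150-175 g), fasted, dosed orally in 0.5% methylcellulose/0.1% Tween 80 (10 mL/kg), n=5. At 1 or 8 h after dosing, four intradermal injections of 5 µg histamine were given, plus iv 0.5% Evans Blue. Papule area (ellipse) measured 1 h later. ED50 in mg/kg po.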

[5] = molecular target: Histamine H1 receptor (Mus musculus) (UniProt P70174); assay: Ex vivo displacement of [3H]mepyramine from brain histamine H1 receptor in orally dosed Swiss Albino mouse; assay type: functional, organism-based
Sequence of Histamine H1 receptor (Mus musculus) (P70174 whole entry): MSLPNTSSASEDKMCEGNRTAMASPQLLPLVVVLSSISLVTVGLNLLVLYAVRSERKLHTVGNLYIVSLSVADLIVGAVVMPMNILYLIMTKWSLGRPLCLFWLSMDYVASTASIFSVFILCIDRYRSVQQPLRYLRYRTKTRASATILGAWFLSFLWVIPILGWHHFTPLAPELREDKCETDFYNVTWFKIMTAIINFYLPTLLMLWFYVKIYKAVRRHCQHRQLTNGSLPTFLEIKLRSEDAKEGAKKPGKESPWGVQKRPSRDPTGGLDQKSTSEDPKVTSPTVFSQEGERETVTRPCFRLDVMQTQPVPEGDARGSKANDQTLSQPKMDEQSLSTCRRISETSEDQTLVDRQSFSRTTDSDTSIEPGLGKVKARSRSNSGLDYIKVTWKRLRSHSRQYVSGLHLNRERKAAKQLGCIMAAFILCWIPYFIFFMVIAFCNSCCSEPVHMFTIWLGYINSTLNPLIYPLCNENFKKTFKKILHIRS
Method in brief: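 Overnight-fasted male mice (20-25 g) dosed orally at several doses (0.5% methylcellulose/0.1% Tween 80, 10 mL/kg), killed 90 min later. Whole brain homogenised in ice-cold 0.05 M Na+/K+ phosphate pH 7.4; aliquots incubated in triplicate with 2 nM final [3H]-mepyramine, 40 min at 30 °C, then filtered. Nonspecific binding from 30 mg/kg po D-chlorpheniramine; total binding from vehicle. Three animals per dose; ED50 reported.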

IC50 [1] [µM] | IC50 [2] | Structure (SMILES) | ED50 [3] [mg/kg] | ED50 [4] | ED50 [5] [mg/kg]
3 |  | CCOCCn1cc(C2CCN(CCOc3ccc(C(=O)O)cc3)CC2)c2ccccc21 |  |  | 
10 | 0.5 µM (antagonist) | CCOCCn1cc(C2CCN(CCOc3cccc(F)c3C(=O)O)CC2)c2ccccc21 |  |  | 
 | 0.034 µM (antagonist) | CCOCCn1cc(C2CCN(CCOc3cc(OC)ccc3C(=O)O)CC2)c2ccccc21 | 0.17 |  | 
> 10 |  | O=C(O)c1ccccc1OCCN1CCC(c2cn(Cc3ccco3)c3ccccc23)CC1 | 3 |  | 
10 | 0.1 µM (antagonist) | CCOCCn1cc(C2CCN(CCOc3ccccc3C(=O)O)CC2)c2cc(F)ccc21 |  |  | 
2 |  | CCOCCn1cc(C2CCN(CCOc3cccc(C(=O)O)c3)CC2)c2ccccc21 |  |  | 
3.6 | 0.15 µM (antagonist) | CCOCCn1cc(C2CCN(CCOc3ccccc3C(=O)O)CC2)c2cc(Br)ccc21 |  |  | 
> 10 |  | O=C(O)c1ccccc1OCCN1CCC(c2cn(CC3CC3)c3cc(F)ccc23)CC1 | 0.11 | 0.5 mg/kg (antagonist) | 
6.2 | 0.39 µM (antagonist) | O=C(O)c1ccccc1OCCN1CCC(c2cn(CCC3COCCO3)c3ccccc23)CC1 (configuration not stated) | 3 |  | 
6.9 | > 0.5 µM | CCOCCn1cc(C2CCN(CCOc3ccccc3C(=O)O)CC2)c2ccc(C(F)(F)F)cc21 |  |  | 
> 10 |  | C=CCn1cc(C2CCN(CCOc3ccccc3C(=O)O)CC2)c2ccccc21 | 3 |  | 
10 | 0.076 µM (antagonist) | CCOCCn1cc(C2CCN(CCOc3ccccc3C(=O)O)CC2)c2ccc(F)cc21 |  |  | 
> 10 | 0.028 µM (antagonist) | O=C(O)c1ccccc1OCCN1CCC(c2cn(Cc3ccc(Cl)s3)c3cc(F)ccc23)CC1 | 1 |  | 
7.6 | 0.5 µM (antagonist) | CCOCCn1cc(C2CCN(CCOc3ccccc3C(=O)O)CC2)c2cccc(C)c21 |  |  | 
8.6 | 0.221 µM (antagonist) | CCOCCn1cc(C2CCN(CCOc3ccc(C)cc3C(=O)O)CC2)c2ccccc21 |  |  | 
> 10 |  | COCCn1cc(C2CCN(CCOc3ccccc3C(=O)O)CC2)c2ccccc21 | 1.1 |  | 

Continued, compound first:

Structure (SMILES) | IC50 [1] [µM] | IC50 [2] | ED50 [3] [mg/kg] | ED50 [4] | ED50 [5] [mg/kg]
CCOCCn1cc(C2CCN(CCOc3ccccc3C(=O)O)CC2)c2cccc(Br)c21 | 10 | 0.08 µM (antagonist) | > 3 |  | 
O=C(O)c1cccc(CN2CCC(c3cn(Cc4ccco4)c4ccccc34)CC2)c1 | > 10 | 0.087 µM (antagonist) | 1 |  | 
CCOCCn1cc(C2CCN(Cc3cccc(C(=O)O)c3)CC2)c2ccccc21 |  | 0.218 µM (antagonist) | 0.011 |  | 
COCCn1cc(C2CCN(Cc3ccc(OC)c(C(=O)O)c3)CC2)c2ccc(F)cc21 | > 10 |  | 0.06 | 0.02 mg/kg (antagonist) | 4
CCOCCn1cc(C2CCN(Cc3ccccc3OCC(=O)O)CC2)c2ccccc21 | > 10 | 0.196 µM (antagonist) | > 3 |  | 
CCOCCn1cc(C2CCN(Cc3ccc(OCC(=O)O)cc3)CC2)c2ccccc21 | > 10 | 0.322 µM (antagonist) | > 3 |  | 
CCOCCn1cc(C2CCN(Cc3ccccc3C(=O)O)CC2)c2ccccc21 | > 10 | 0.33 µM (antagonist) | 3 |  | 
COc1ccc(CN2CCC(c3cn(Cc4ccoc4)c4cc(F)ccc34)CC2)cc1C(=O)O | > 10 |  | 0.02 | 0.037 mg/kg (antagonist) | 7
O=C(O)c1cccc(CN2CCC(c3cn(Cc4cccs4)c4ccccc34)CC2)c1 | > 10 |  | 3 |  | 
CCOCCn1cc(C2CCN(Cc3cc(C(=O)O)ccc3Br)CC2)c2ccccc21 | > 10 | 0.345 µM (antagonist) | 3 |  | 
CCOCCn1cc(C2CCN(Cc3ccc(F)c(C(=O)O)c3)CC2)c2ccccc21 | > 10 | 0.3 µM (antagonist) |  | 0.01 mg/kg (antagonist) | 0.5
O=C(O)c1ccccc1OCCN1CCC(c2cn(Cc3ccc(Cl)s3)c3ccccc23)CC1 |  |  | 3 |  | 
CCOCCn1cc(C2CCN(CCOc3ccc(C(C)=O)cc3C(=O)O)CC2)c2ccccc21 | > 10 | 0.219 µM (antagonist) |  |  | 
O=C(O)c1ccccc1OCCN1CCC(c2cn(Cc3cccs3)c3ccccc23)CC1 | 3.7 | 0.098 µM (antagonist) |  |  | 
CCOCCn1cc(C2CCN(Cc3cccc(OCC(=O)O)c3)CC2)c2ccccc21 | > 10 | 0.13 µM (antagonist) | 3 |  | 
CCOCCn1cc(C2CCN(CCOc3c(Br)cc(Br)cc3C(=O)O)CC2)c2ccccc21 | 6.9 | 0.225 µM (antagonist) |  |  | 
CCOCCn1cc(C2CCN(Cc3cccc(C(=O)O)c3)CC2)c2cc(OC)ccc21 | > 10 | 0.5 µM (antagonist) | > 3 |  | 
COc1ccc(CN2CCC(c3cn(Cc4ccc(Cl)s4)c4cc(F)ccc34)CC2)cc1C(=O)O | > 10 |  | 0.19 | 0.09 mg/kg (antagonist) | 5.5
CCOCCn1cc(C2CCN(Cc3ccc(OC)c(C(=O)O)c3)CC2)c2ccccc21 |  |  | 0.02 |  | 
O=C(O)c1ccccc1OCCN1CCC(c2cn(CCc3ccccn3)c3ccccc23)CC1 | > 10 | 0.57 µM (antagonist) |  |  | 
O=C(O)c1ccccc1OCCN1CCC(c2cn(CC3CC3)c3ccccc23)CC1 | > 10 |  | 0.6 | 1.3 mg/kg (antagonist) | > 100
O=C(O)c1cccc(CN2CCC(c3cn(Cc4ccc(Cl)s4)c4ccccc34)CC2)c1 |  | 0.103 µM (antagonist) | > 3 |  | 
CCOCCn1cc(C2CCN(CCOc3ccsc3C(=O)O)CC2)c2ccccc21 | < 10 | 0.1 µM (antagonist) |  |  | 
COCCn1cc(C2CCN(Cc3cccc(C(=O)O)c3)CC2)c2ccc(F)cc21 | > 10 | 0.15 µM (antagonist) | 1 |  | 
O=C(O)c1ccccc1OCCN1CCC(c2cn(Cc3ccco3)c3cc(F)ccc23)CC1 | > 10 | 0.037 µM (antagonist) | 0.32 | 2.2 mg/kg (antagonist) | 
